Experimental findings from ChEMBL document CHEMBL1770123, “SPF32629A and SPF32629B: enantioselective synthesis, determination of absolute configuration, cytotoxicity and antibacterial evaluation” (Eur J Med Chem, 2011) are described below.

Usually MIC stands for the least concentration at which growth counts as inhibited. A higher MIC goes with a need for much substance.

≈ marks a conversion by molar mass, not a printed value. Calls of active or inactive are those of the source. No cut-off for these calls is given here.

The subject of test [1] is Staphylococcus aureus. The test can be described thus: Antimicrobial activity against methicillin-resistant Staphylococcus aureus strain 2 TB4G at 100 ug/disc after 24 hrs by disc diffusion method. The format is functional. The following applies: read-out: DIZ. (A growth-free zone around the sample is the usual read-out of agar diffusion tests.)
Test [2] has as its system Staphylococcus aureus. Put plainly: Antimicrobial activity against methicillin-resistant Staphylococcus aureus strain 1 TB3G after 24 hrs by microdilution method. The format is functional. The procedure, abridged: (§1)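 Growth was judged by turbidity. The MIC was taken as the lowest concentration giving the lowest growth.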
(In general: In broth dilution the organism is exposed to a series of concentrations in liquid medium.)

Test [3] relates to Staphylococcus aureus. The test can be described thus: Antimicrobial activity against methicillin-resistant Staphylococcus aureus strain 1 TB3G at 100 ug/disc after 24 hrs by disc diffusion method. In kind it is functional. The following applies: read-out: DIZ.
Test [4] has as its system Listeria monocytogenes. Put plainly: Antimicrobial activity against Listeria monocytogenes after 24 hrs by microdilution method. In kind it is functional. In short, it runs like this: (§2)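 Growth was judged by turbidity, and the MIC was taken as the minimum concentration giving the lowest growth. Amikacin served as reference.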
The test system of test [5] is Staphylococcus aureus. The test can be described thus: Antimicrobial activity against Staphylococcus aureus at 100 ug/disc after 24 hrs by disc diffusion method. The format is functional. Conditions: read-out: DIZ.
For test [6], the system named is Staphylococcus aureus. The test can be described thus: Antimicrobial activity against methicillin-resistant Staphylococcus aureus strain 4 TB5G at 100 ug/disc after 24 hrs by disc diffusion method. The format is functional, organism-based.
Test [7] has as its system Klebsiella pneumoniae. Put plainly: Antimicrobial activity against Klebsiella pneumoniae at 100 ug/disc after 24 hrs by disc diffusion method. The format is functional. Conditions: read-out: DIZ.
Test [8] deals with Salmonella typhimurium. Put plainly: Antimicrobial activity against Salmonella Typhimurium at 100 ug/disc after 24 hrs by disc diffusion method. The format is functional, Salmonella enterica subsp. enterica serovar Typhimurium. Conditions: Salmonella enterica, read-out: DIZ.
Test [9] has as its system Staphylococcus epidermidis. Put plainly: Antimicrobial activity against Staphylococcus epidermidis after 24 hrs by microdilution method. The format is functional. In short, it runs like this:
as §2

Test [10] has as its system Listeria monocytogenes. The test can be described thus: Antimicrobial activity against Listeria monocytogenes at 100 ug/disc after 24 hrs by disc diffusion method. The format is functional. Conditions: read-out: DIZ.
The test system of test [11] is Staphylococcus epidermidis. Put plainly: Antimicrobial activity against Staphylococcus epidermidis at 100 ug/disc after 24 hrs by disc diffusion method. In kind it is functional. The following applies: read-out: DIZ.
Test [12] has as its system Staphylococcus aureus. Put plainly: Antimicrobial activity against Staphylococcus aureus after 24 hrs by microdilution method. In kind it is functional. In short, it runs like this: as §2
Test [13] deals with Escherichia coli. The test can be described thus: Antimicrobial activity against Escherichia coli after 24 hrs by microdilution method. In kind it is functional. In short, it runs like this:
as §2

Test [14] has as its system Staphylococcus aureus. Put plainly: Antimicrobial activity against methicillin-resistant Staphylococcus aureus strain 4 TB5G after 24 hrs by microdilution method. In kind it is functional. The procedure, abridged:
as §1

Test [15] deals with Salmonella typhimurium. The test can be described thus: Antimicrobial activity against Salmonella Typhimurium after 24 hrs by microdilution method. The following applies: Salmonella enterica. The format is functional, Salmonella enterica subsp. enterica serovar Typhimurium. In short, it runs like this:
as §2

Test [16] deals with Bacillus subtilis. The test can be described thus: Antimicrobial activity against Bacillus subtilis after 24 hrs by microdilution method. The format is functional. The procedure, abridged:
as §2

The test system of test [17] is Staphylococcus aureus. Put plainly: Antimicrobial activity against methicillin-resistant Staphylococcus aureus strain 2 TB4G after 24 hrs by microdilution method. The format is functional. The procedure, abridged: as §1
The subject of test [18] is Klebsiella pneumoniae. The test can be described thus: Antimicrobial activity against Klebsiella pneumoniae after 24 hrs by microdilution method. The format is functional. In short, it runs like this: as §2
The subject of test [19] is Bacillus subtilis. Put plainly: Antimicrobial activity against Bacillus subtilis at 100 ug/disc after 24 hrs by disc diffusion method. The format is functional. Conditions: read-out: DIZ.
Test [20] deals with Escherichia coli. Put plainly: Antimicrobial activity against Escherichia coli at 100 ug/disc after 24 hrs by disc diffusion method. The format is functional. Conditions: read-out: DIZ.

`NCC[C@H](O)C(=O)N[C@@H]1C[C@H](N)[C@@H](O[C@H]2O[C@H](CN)[C@@H](O)[C@H](O)[C@H]2O)[C@H](O)[C@H]1O[C@H]1O[C@H](CO)[C@@H](O)[C@H](N)[C@H]1O` [AMIKACIN]: the zone of inhibition at 100 µg/disc in test [1] was determined as 19 mm; in test [3], 17 mm; in test [5], 20 mm; in [7], 21 mm; in test [8] it was 19 mm; in [10] it was 20 mm. The zone of inhibition at 100 µg/disc was 22 mm in test [11], 21 mm in test [19] and 22 mm in test [20]. Moreover, the MIC in [2] was greater than 100 µg/mL; in test [4], 6 µg/mL (≈ 10.2 µM); in test [9] it was 12 µg/mL (≈ 20.5 µM); in test [12], 50 µg/mL (≈ 85.4 µM); in test [13], 6 µg/mL (≈ 10.2 µM); in test [14], greater than 100 µg/mL. Also, the MIC was 12 µg/mL (≈ 20.5 µM) in test [15], 6 µg/mL (≈ 10.2 µM) in test [16], greater than 100 µg/mL in test [17] and 6 µg/mL (≈ 10.2 µM) in [18]. The “diameter of the inhibition zone (DIZ)” value in test [6] is “inactive”.
